The values that follow come from ChEMBL document CHEMBL1828503, “Design, synthesis and docking studies of quinoline-oxazolidinone hybrid molecules and their antitubercular properties” (2011).

Assay type in all cases: functional
Experiment [1] has as its system Mycobacterium tuberculosis. Description: Antimicrobial activity against Mycobacterium tuberculosis H37Rv ATCC 27294 after 7 days by resazurin assay. The settings on record: H37Rv ATCC 27294, 168 h. The procedure, abridged: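 M. tuberculosis H37Rv ATCC 27294 culture diluted into fresh medium in 96-well microtitre plates. Compounds were taken from 2 mg/mL stocks in DMF, with DMF-only control tubes and rifampicin and isoniazid as references. Plates were incubated 37 °C for 7 days, then 0.01% aqueous resazurin was added and read after 1 h at 37 °C. MIC is the lowest concentration preventing the blue-to-pink change.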

For experiment [2], the system named is Streptococcus pyogenes. Put plainly: Antimicrobial activity against Streptococcus pyogenes clinical isolate after 18 to 48 hrs by serial dilution method.
Experiment [3] concerns Escherichia coli. Description: Antimicrobial activity against Escherichia coli ATCC 25922 after 18 to 48 hrs by serial dilution method.
The test system of experiment [4] is Mycolicibacterium smegmatis. Put plainly: Antimicrobial activity against Mycobacterium smegmatis ATCC 19420 after 7 days by resazurin assay. The settings on record: ATCC 19420, 168 h. In outline:
(§1)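 Resazurin microplate assay. Culture added to fresh medium in 96-well plates. Compound stocks 2 mg/mL in DMF. DMF-only controls, with rifampicin and isoniazid as references. Incubated 7 days at 37 °C, then 0.01% resazurin in water added. Blue-to-pink change read after 1 h at 37 °C. MIC taken as the lowest concentration preventing the colour change.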
In general terms: The colour change of resazurin is a common sign of viable cells or microbes.

For experiment [5], the system named is Klebsiella pneumoniae. Put plainly: Antimicrobial activity against Klebsiella pneumoniae clinical isolate after 18 to 48 hrs by serial dilution method.
Experiment [6] deals with Mycolicibacterium fortuitum. Description: Antimicrobial activity against Mycobacterium fortuitum ATCC 19542 after 7 days by resazurin assay. The conditions noted are these: ATCC 19542, 168 h. In outline: as §1
The subject of experiment [7] is Pseudomonas aeruginosa. Put plainly: Antimicrobial activity against Pseudomonas aeruginosa ATCC 27853 after 18 to 48 hrs by serial dilution method.
In experiment [8] the test system is Staphylococcus aureus. Description: Antimicrobial activity against Staphylococcus aureus ATCC 25923 after 18 to 48 hrs by serial dilution method.
In experiment [9] the test system is Mycobacterium tuberculosis. Put plainly: Antimicrobial activity against Mycobacterium tuberculosis H37Rv ATCC 27294 assessed as growth inhibition after 7 days by resazurin assay.

Structures are written as SMILES. ≈ marks a conversion by molar mass, not a printed value.

The MIC is the least concentration at which growth counts as inhibited. A high value points to weaker potency. `CCN(CC)CC1CN(CC(=O)Nc2cc(C)nc3ccc(OC)cc23)C(=O)O1` (stereo not given): the MIC in experiment [1] amounted to 1 µg/mL (≈ 2.5 µM); in experiment [2], 3.12 µg/mL (≈ 7.8 µM); in experiment [3], 0.4 µg/mL (≈ 0.999 µM); in experiment [4], 10 µg/mL (≈ 25 µM); in [5] it was 0.1 µg/mL (≈ 0.25 µM); in experiment [6], 10 µg/mL (≈ 25 µM). Moreover, the MIC worked out at 0.4 µg/mL (≈ 0.999 µM) in experiment [7] and 1.6 µg/mL (≈ 4 µM) in [8]. In addition, the “growth inhibition (GI)” value in experiment [9] amounted to 90%.
As for `CCN1CCN(CC2CN(CC(=O)Nc3cc(C)nc4ccc(OC)cc34)C(=O)O2)CC1` (stereo not given), the MIC is 10 µg/mL (≈ 22.6 µM) in experiment [1]; 0.2 µg/mL (≈ 0.453 µM) in experiment [2]; 1.6 µg/mL (≈ 3.62 µM) in [3]; 100 µg/mL (≈ 226 µM) in experiment [4]; 1.6 µg/mL (≈ 3.62 µM) in [5]; 100 µg/mL (≈ 226 µM) in experiment [6]. For the same compound, the MIC in experiment [7] and in experiment [8] was 0.8 µg/mL (≈ 1.81 µM) in each case. Further, the “growth inhibition (GI)” value in experiment [9] turned out to be 85%.
Consider `COc1ccc2nc(C)cc(NC(=O)CN3CC(CN4CCN(C(C)=O)CC4)OC3=O)c2c1` (stereo not given), for which the MIC in experiment [1] amounted to 5 µg/mL (≈ 11 µM); in experiment [2], 0.8 µg/mL (≈ 1.76 µM); in experiment [3], 1.6 µg/mL (≈ 3.51 µM); in [4] it was 100 µg/mL (≈ 220 µM); in experiment [5], 1.6 µg/mL (≈ 3.51 µM); in experiment [6], 100 µg/mL (≈ 220 µM). Moreover, the MIC in experiment [7] was 1.6 µg/mL (≈ 3.51 µM); in experiment [8], 0.8 µg/mL (≈ 1.76 µM). The “growth inhibition (GI)” value in experiment [9] turned out to be 80%.
For `COc1ccc2nc(C)cc(NC(=O)CN3CC(CN4CCN(C(C)C)CC4)OC3=O)c2c1` (stereo not given), the MIC turned out to be 5 µg/mL (≈ 11 µM) in experiment [1]; 1.6 µg/mL (≈ 3.51 µM) in [2]; 0.8 µg/mL (≈ 1.76 µM) in experiment [3]; 100 µg/mL (≈ 220 µM) in experiment [4]; 3.12 µg/mL (≈ 6.86 µM) in [5]; 100 µg/mL (≈ 220 µM) in [6]. The MIC in [7] worked out at 0.8 µg/mL (≈ 1.76 µM); in experiment [8], 1.6 µg/mL (≈ 3.51 µM). Moreover, the “growth inhibition (GI)” value in [9] was found to be 85%.
Take `COc1ccc2nc(C)cc(NC(=O)CN3CC(CN4CCN(C(C)(C)C)CC4)OC3=O)c2c1` (stereo not given): the MIC was determined as 100 µg/mL (≈ 213 µM) in [1]; 0.8 µg/mL (≈ 1.7 µM) in experiment [2]; 1.6 µg/mL (≈ 3.41 µM) in experiment [3]; 100 µg/mL (≈ 213 µM) in [4]; 1.6 µg/mL (≈ 3.41 µM) in experiment [5]; 100 µg/mL (≈ 213 µM) in [6]. Moreover, the figures for the MIC in experiment [7] and in [8] were 0.8 µg/mL (≈ 1.7 µM) and 1.6 µg/mL (≈ 3.41 µM), respectively. Further, the “growth inhibition (GI)” value in experiment [9] is 0%.
For the compound `COc1ccc2nc(C)cc(NC(=O)CN3CC(CN4CCOCC4)OC3=O)c2c1` (stereo not given), the MIC was found to be 1 µg/mL (≈ 2.41 µM) in experiment [1]; 0.2 µg/mL (≈ 0.483 µM) in experiment [2]; 0.1 µg/mL (≈ 0.241 µM) in [3]; 10 µg/mL (≈ 24.1 µM) in experiment [4]; 0.1 µg/mL (≈ 0.241 µM) in [5]; 10 µg/mL (≈ 24.1 µM) in [6]. In addition, the results for the MIC in [7] and in experiment [8] were 0.4 µg/mL (≈ 0.965 µM) and 0.8 µg/mL (≈ 1.93 µM), respectively. Also, the “growth inhibition (GI)” value in [9] is 95%.
As for `COc1ccc2nc(C)cc(NC(=O)CN3CC(CNC4CC4)OC3=O)c2c1` (stereo not given), the MIC in experiment [1] was 10 µg/mL (≈ 26 µM); in experiment [2], 3.12 µg/mL (≈ 8.13 µM); in [3], over 12.5 µg/mL; in experiment [4], 100 µg/mL (≈ 260 µM); in experiment [5] it was over 12.5 µg/mL; in [6], 100 µg/mL (≈ 260 µM). The MIC in [7] and in experiment [8] was 1.6 µg/mL (≈ 4.16 µM) in each case. Also, the “growth inhibition (GI)” value in experiment [9] came out at 90%.
Regarding `COc1ccc2nc(C)cc(NC(=O)CN3CC(CN4CCCC4)OC3=O)c2c1` (stereo not given), the MIC in [1] is 100 µg/mL (≈ 251 µM); in experiment [2] it was 3.12 µg/mL (≈ 7.84 µM); in [3] it was over 12.5 µg/mL; in experiment [4] it was 100 µg/mL (≈ 251 µM); in experiment [5] it was over 12.5 µg/mL; in experiment [6], 100 µg/mL (≈ 251 µM). Further, the values for the MIC in [7] and in [8] were 1.6 µg/mL (≈ 4.02 µM) and 6.25 µg/mL (≈ 15.7 µM), respectively. Further, in experiment [9], the “growth inhibition (GI)” value is 0%.
Regarding `COc1ccc2nc(C)cc(NC(=O)CN3CC(CN4CCCCC4)OC3=O)c2c1` (stereo not given), the MIC in experiment [1] is 100 µg/mL (≈ 242 µM); in experiment [2] it was 6.25 µg/mL (≈ 15.2 µM); in experiment [3], over 12.5 µg/mL; in experiment [4], 100 µg/mL (≈ 242 µM); in experiment [5], over 12.5 µg/mL; in experiment [6], 100 µg/mL (≈ 242 µM). Moreover, the MIC in [7] and in [8] was 3.12 µg/mL (≈ 7.58 µM) each time. For the same compound, in experiment [9], the “growth inhibition (GI)” value is 0%.
For the compound `COc1ccc2nc(C)cc(NC(=O)CN3CC(CNCC4CCCCC4)OC3=O)c2c1` (stereo not given), the MIC was 100 µg/mL (≈ 227 µM) in experiment [1]; 1.6 µg/mL (≈ 3.63 µM) in experiment [2]; 6.25 µg/mL (≈ 14.2 µM) in experiment [3]; 100 µg/mL (≈ 227 µM) in [4]; 6.25 µg/mL (≈ 14.2 µM) in experiment [5]; 100 µg/mL (≈ 227 µM) in [6]. For the same compound, the MIC in experiment [7] was over 12.5 µg/mL; in experiment [8], 6.25 µg/mL (≈ 14.2 µM). Also, the “growth inhibition (GI)” value in experiment [9] is reported as 0%.
